From ChEMBL document CHEMBL2176968, “Identification of less lipophilic riminophenazine derivatives for the treatment of drug-resistant tuberculosis” (J Med Chem, 2012)
≈ marks a conversion by molar mass, not a printed value.

Experiments:
[1] = Half life in BALB/c mouse at 20 mg/kg, po; type: ADME, organism-based; design: dose 20 mg/kg, route oral; conditions: in vivo
[2] = Selectivity index, ratio of IC50 for african green monkey Vero cells to MIC for Mycobacterium tuberculosis H37Rv ATCC 27294; type: functional
[3] = AUC (0 to 24 hrs) in BALB/c mouse at 20 mg/kg, po; type: ADME, organism-based; design: time < 24 hr, dose 20 mg/kg, route oral; conditions: plasma
[4] = Octanol-water partition coefficient, log P of the compound; type: physicochemical
[5] = tested on: Mycobacterium tuberculosis; assay: Antimycobacterial activity against Mycobacterium tuberculosis H37Rv ATCC 27294 after 7 days by microplate Alamar blue assay; type: functional; conditions: H37Rv ATCC 27294, 168 h
Method in brief: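 Run in 96-well plates against M. tuberculosis H37Rv using the Alamar Blue read-out. The MIC was taken as the lowest concentration giving >90% growth inhibition.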

[6] = Cmax in BALB/c mouse at 20 mg/kg, po; type: ADME, organism-based; design: dose 20 mg/kg, route oral; conditions: in vivo
Vero = assay: Cytotoxicity against african green monkey Vero cells after 48 hrs by MTT assay; type: cell-based; conditions: Chlorocebus sabaeus
Method in brief: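 Vero cells were exposed to compound. The IC50 was taken as the concentration inhibiting 50% of growth relative to an untreated control.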

[7] = Acute toxicity in mouse; type: organism-based; conditions: in vivo
Mus musculus = assay: Acute toxicity in mouse assessed as survival at 500 mg/kg, po measured for 7 days; type: organism-based; design: dose 500 mg/kg, route oral; conditions: in vivo, 168 h
Method in brief: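 Mice given one oral dose of 500 mg/kg, then observed for 7 days. The number of surviving mice was recorded.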

[8] = Aqueous solubility of the compound in 100 ml buffer solution at pH 1.0; type: physicochemical
Method in brief: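 Solubility was measured in pH 1 buffer and reported in g/100 mL.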

| SMILES | half-life [1] [h] | Selectivity Index [2] | AUC(0-t) at 24 h [3] [ng·h/mL] | logP [4] | MIC [5] [µg/mL] | Cmax [6] [ng/mL] | IC50 (Vero) [µg/mL] | LD50 [7] [mg/kg] | Activity (Mus musculus) | solubility [8] [g] |
| --- | --- | --- | --- | --- | --- | --- | --- | --- | --- | --- |
| CC(C)/N=c1\cc2n(-c3ccc(Cl)cc3)c3ccccc3nc-2cc1Nc1ccc(Cl)cc1 [CLOFAZIMINE] | 29.7 | 572 | 6960 | 5.34 | 0.12 (≈ 0.253 µM) | 380 | 68.6 (≈ 145 µM) | > 3000 |  |  |
| COC1CCC(/N=c2\cc3n(-c4ccc(Cl)cc4)c4ccccc4nc-3cc2Nc2cccnc2C)CC1 (stereo not drawn) |  | 3195 |  |  | 0.011 (≈ 0.021 µM) |  | 35.1 (≈ 67.1 µM) |  | Toxic |  |
| COc1ncccc1Nc1cc2nc3ccccc3n(-c3ccc(F)cc3)c-2c/c1=N\C1CCC(OC)CC1 (stereo not drawn) | 7.9 | 4000 | 45400 | 4.82 | 0.016 (≈ 0.0306 µM) | 3650 | > 64 |  | Non-toxic |  |
| COc1ncccc1Nc1cc2nc3ccccc3n(-c3ccc(Cl)cc3)c-2c/c1=N\C1CCOCC1 | 6.62 | 4000 | 33100 | 4.15 | 0.016 (≈ 0.0312 µM) | 2010 | > 64 |  | Non-toxic |  |
| COc1ncccc1Nc1cc2nc3ccccc3n(-c3ccc(OC(F)(F)F)cc3)c-2c/c1=N\C1CCC(OC)CC1 (stereo not drawn) | 41.2 | 4000 | 24100 | 4.52 | 0.016 (≈ 0.0271 µM) | 1300 | > 64 |  | Non-toxic |  |
| Cc1ncccc1Nc1cc2nc3ccccc3n(-c3ccc(C(F)(F)F)cc3)c-2c/c1=N\C1CCOCC1 |  | 5818 |  |  | 0.011 (≈ 0.0208 µM) |  | > 64 |  | Toxic |  |
| COC1CCC(/N=c2\cc3n(-c4ccc(F)cc4)c4ccccc4nc-3cc2Nc2cccnc2C)CC1 (stereo not drawn) |  | 3368 |  |  | 0.019 (≈ 0.0374 µM) |  | > 64 |  | Toxic |  |
| COc1ncccc1Nc1cc2nc3ccccc3n(-c3ccc(C(F)(F)F)cc3)c-2c/c1=N\C1CCOCC1 |  | 4000 |  |  | 0.016 (≈ 0.0293 µM) |  | > 64 |  | Non-toxic |  |
| Cc1ncccc1Nc1cc2nc3ccccc3n(-c3ccc(F)cc3)c-2c/c1=N\C1CCOCC1 |  | 2462 |  |  | 0.026 (≈ 0.0542 µM) |  | > 64 |  | Toxic |  |
| COC1CCC(/N=c2\cc3n(-c4ccc(Cl)cc4)c4ccccc4nc-3cc2Nc2ccc(C)nc2)CC1 (stereo not drawn) | 16.1 | 3180 | 22100 | 4.11 | 0.016 (≈ 0.0305 µM) | 1560 | 50.9 (≈ 97.1 µM) |  | Non-toxic |  |
| COc1ncccc1Nc1cc2nc3ccccc3n(-c3ccc(F)cc3)c-2c/c1=N\C(C)C | 17.5 | 2133 | 52400 | 4.07 | 0.03 (≈ 0.0661 µM) | 3020 | > 64 |  | Non-toxic | 0.7 |
| CC(C)/N=c1\cc2n(-c3ccc(Cl)cc3)c3ccccc3nc-2cc1Nc1cccnc1 |  | 273 |  |  | 0.03 (≈ 0.0682 µM) |  | 8.2 (≈ 18.6 µM) | 422 |  |  |
| COc1ncccc1Nc1cc2nc3ccccc3n(-c3ccc(Cl)cc3)c-2c/c1=N\C1CCC(OC)CC1 (stereo not drawn) | 7 | 4000 | 43900 | 3.74 | 0.016 (≈ 0.0296 µM) | 3010 | > 64 |  | Non-toxic |  |
| COC1CCC(/N=c2\cc3n(-c4ccc(Br)cc4)c4ccccc4nc-3cc2Nc2cccnc2C)CC1 (stereo not drawn) |  | 2788 |  |  | 0.015 (≈ 0.0264 µM) |  | 41.8 (≈ 73.6 µM) |  | Toxic |  |
| COc1ncccc1Nc1cc2nc3ccccc3n(-c3ccc(Br)cc3)c-2c/c1=N\C1CCOCC1 |  | 3200 |  |  | 0.02 (≈ 0.0359 µM) |  | > 64 |  | Non-toxic |  |
| COc1ncccc1Nc1cc2nc3ccccc3n(-c3ccc(C(F)(F)F)cc3)c-2c/c1=N\C1CCC(OC)CC1 (stereo not drawn) |  | 4000 |  |  | 0.016 (≈ 0.0279 µM) |  | > 64 |  | Non-toxic |  |
